The text below walks through data of ChEMBL document CHEMBL1123885, “Analogues of 3-ethyl-3-(4-pyridyl)piperidine-2,6-dione as selective inhibitors of aromatase: derivatives with variable 1-alkyl and 3-alkyl substituents” (J Med Chem, 1987).

In data set [1] the target is T1, Cholesterol side-chain cleavage enzyme, mitochondrial (Bos taurus, UniProt P00189).
T1 sequence (P00189 whole entry): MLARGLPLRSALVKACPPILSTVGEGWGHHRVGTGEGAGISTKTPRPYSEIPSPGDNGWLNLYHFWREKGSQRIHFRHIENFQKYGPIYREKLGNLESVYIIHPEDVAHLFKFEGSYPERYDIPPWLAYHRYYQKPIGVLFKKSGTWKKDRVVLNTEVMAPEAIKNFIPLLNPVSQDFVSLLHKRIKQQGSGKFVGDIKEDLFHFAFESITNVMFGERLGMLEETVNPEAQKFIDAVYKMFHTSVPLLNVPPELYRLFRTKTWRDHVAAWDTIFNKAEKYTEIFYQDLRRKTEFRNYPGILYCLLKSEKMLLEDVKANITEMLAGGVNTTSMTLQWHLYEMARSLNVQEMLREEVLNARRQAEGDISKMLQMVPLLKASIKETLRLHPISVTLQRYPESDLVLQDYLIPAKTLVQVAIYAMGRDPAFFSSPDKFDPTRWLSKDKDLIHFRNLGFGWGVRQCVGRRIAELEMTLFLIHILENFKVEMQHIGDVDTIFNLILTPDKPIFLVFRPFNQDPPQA
Put plainly: Inhibition of bovine desmolase, cytochrome P450 11A1; NI = No Inhibition at maximum concentration tested. In short, it runs like this: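 Bovine adrenal cortex mitochondrial fraction as side-chain cleavage enzyme. […] Released [14C]isocaproic acid passes through alumina, which retains the steroid; eluate radioactivity is counted. Compound tested at 5, 10, 20 and 50 μg/mL. IC50 is the concentration that halves control activity, extrapolated when above the top concentration. "None" means no inhibition at the maximum tested.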

A short description of data set [2]: Partition coefficient (logP). The format is physicochemical. To be noted: octanol/water.
For a further data set, the target named is T2, Aromatase (Homo sapiens, UniProt P11511).
T2 sequence (P11511 whole entry): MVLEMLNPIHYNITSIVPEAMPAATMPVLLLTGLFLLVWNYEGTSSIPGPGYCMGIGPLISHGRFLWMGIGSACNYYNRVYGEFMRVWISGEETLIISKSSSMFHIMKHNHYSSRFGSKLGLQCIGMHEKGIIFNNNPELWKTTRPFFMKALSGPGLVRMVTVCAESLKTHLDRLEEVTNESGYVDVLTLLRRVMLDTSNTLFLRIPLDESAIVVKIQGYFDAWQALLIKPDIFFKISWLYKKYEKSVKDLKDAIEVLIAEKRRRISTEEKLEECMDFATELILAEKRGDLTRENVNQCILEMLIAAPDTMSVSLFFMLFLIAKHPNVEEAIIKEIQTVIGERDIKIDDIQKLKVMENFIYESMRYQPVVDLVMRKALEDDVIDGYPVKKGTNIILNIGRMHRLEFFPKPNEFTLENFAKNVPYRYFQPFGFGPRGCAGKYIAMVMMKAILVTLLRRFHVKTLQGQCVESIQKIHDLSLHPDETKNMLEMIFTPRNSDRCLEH

Each structure is given as a SMILES string.

Regarding `CCCN1C(=O)CCC(CC)(c2ccncc2)C1=O` (stereo not given), in data set [1], the half-maximal inhibitory concentration (IC50) entry is “No inhibition”. Besides, the logP in data set [2] was found to be 2.18.
For `CCCCN1C(=O)CCC(CC)(c2ccncc2)C1=O` (stereo not given), in that order: “No inhibition” and 2.76.
Regarding `CCCCCCN1C(=O)CCC(CC)(c2ccncc2)C1=O` (stereo not given), in data set [1], the concentration for half-maximal inhibition (IC50) result is on record as “No inhibition”.
The same measure, in the same setting: the same measure for `CC1(c2ccncc2)CCC(=O)NC1=O` (stereo not given): “No inhibition”.
Turning to `CCCC1(c2ccncc2)CCC(=O)NC1=O` (stereo not given), the IC50 result in data set [1] is given as “No inhibition”. In data set [2], the logP was 1.13.
As to `CCCCCCCC1(c2ccncc2)CCC(=O)NC1=O` (stereo not given), the IC50 at Aromatase stood at 3.2 µM.
As for `CCCCC1(c2ccncc2)CCC(=O)NC1=O` (stereo not given), the IC50 entry in data set [1] was “No inhibition”.
`CCCCCCC1(c2ccncc2)CCC(=O)NC1=O` (stereo not given): the values for the IC50 result (in data set [1]; against Aromatase) were “No inhibition” and 3.6 µM, respectively. Further, the log partition coefficient (logP) in data set [2] came to 2.94.
Turning to `CCN1C(=O)CCC(CC)(c2ccncc2)C1=O` (stereo not given), the IC50 entry in data set [1] is “No inhibition”. In data set [2], this molecule showed a log partition coefficient (logP) of 1.64.
Turning to `CCC1(c2ccncc2)CCC(=O)N(C)C1=O` (stereo not given), in data set [1], the IC50 result is “No inhibition”.
As for `CCCCCC1(c2ccncc2)CCC(=O)NC1=O` (stereo not given), the IC50 entry is “No inhibition” in data set [1] and 2.5 µM against Aromatase. In data set [2], this molecule gave a logP of 2.26.
`CCC1(c2ccncc2)CCC(=O)NC1=O` (stereo not given) [ROGLETIMIDE]: the lipophilicity (logP) in data set [2] was 0.58.

Usually IC50 stands for the point on the concentration scale where inhibition reaches its midpoint. A high value points to weaker potency in that assay. As a reminder, the logP is the decadic logarithm of the partition coefficient of the neutral form, usually between octanol and water. Low values mean lower lipophilicity, high ones higher lipophilicity.
